Active and inactive are the calls of the source.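 How the source made its calls, unless noted: active means GFP response above 150% of the DMSO level; inconclusive means fewer than 70 events counted for a yeast strain; inactive means the rest.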
Key:
[1] = hit retest on RPL19A-GFP reporter strain – cell-based, S. cerevisiae, flow cytometry, cherry picks, mother/daughter gates, confirmation (AID 2270;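 active means GFP response below 50% of the DMSO control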); conditions: 3 h, at 10 µM, stronger effect = lower value, 100 = same GFP as DMSO wells
[2] = yeast TOR pathway reporter LAP4-GFP change – cell-based, cherry picks, flow cytometry, mother/daughter gates, confirmation (AID 2271;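 active means GFP response above 150% of the DMSO control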;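 further: ratio of sample to DMSO plate mean so 100% equals DMSO level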); conditions: S. cerevisiae LAP4-GFP strain, 3 h, at 10 µM, stronger effect = higher value, 100 means same as DMSO control
Summary of the method: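 System – GFP-fusion yeast strain · Amount – 0.2 OD600 cells · Buffer or medium – SC growth medium · Dosing – single test-compound dose, 10 µM final · Schedule – 3 h treatment at 30 °C with rotation · Detection – GFP by flow cytometry · Read-out – per-gate (all, mother, daughter) GFP response vs DMSO · Benchmarks – positive rapamycin (400 ng/mL), negative DMSO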

[3] = TOR pathway reporter MEP2-GFP, retest of hits – S. cerevisiae, flow cytometry GFP, cherry picks, confirmation (AID 2272;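 active means GFP response above 150% of the DMSO control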;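 further: ratio of well signal to plate DMSO mean so 100% equals DMSO level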); conditions: S. cerevisiae MEP2-GFP strain, 3 h, at 10 µM, stronger effect = higher value
[4] = yeast AGP1-GFP fluorescence change, single-dose – cell-based, flow cytometry, S. cerevisiae, cherry picks, confirmation (AID 2273);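 further: median GFP channel fluorescence over the whole cell population gate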; conditions: S. cerevisiae AGP1-GFP strain, 3 h, at 10 µM
[5] = TOR pathway CIT2 reporter hit retest – S. cerevisiae, GFP fusion, cherry picks, mother/daughter gates, confirmation (AID 2274); conditions: S. cerevisiae CIT2-GFP strain, flow cytometry, 3 h, at 10 µM, stronger effect = higher value
[6] = measured here: daughter cell gate
[7] = measured here: mother cell gate
[8] = measured here: daughter cell gate response
[9] = measured here: mother cell gate response

| SMILES | GFP response vs DMSO [1] | GFP response vs DMSO [1, 6] | GFP response vs DMSO [1, 7] | GFP response relative to DMSO [2] | GFP response relative to DMSO [2, 8] | GFP response relative to DMSO [2, 9] | GFP response vs DMSO [3] | GFP response, % of DMSO [4] | GFP response, % of DMSO [5] | GFP response, % of DMSO [5, 6] | GFP response, % of DMSO [5, 7] |
| --- | --- | --- | --- | --- | --- | --- | --- | --- | --- | --- | --- |
| O=C1c2ccccc2C(=O)N1OS(=O)(=O)c1ccc(F)cc1 | 74% (inactive) | 89.4% | 61.9% | 127% (inactive) | 129% | 129% | 103% (inactive) | 102% (inactive) | 121% (inactive) | 103% | 99.7% |
| O=C(CSc1cccc[n+]1[O-])c1cc2ccccc2o1 | 104% (inactive) | 107% | 103% | 138% (inactive) | 126% | 137% | 109% (inactive) | 97.2% (inactive) | 107% (inactive) | 111% | 104% |
| CCN(CC)CCCN(Cc1cc2cc3c(cc2[nH]c1=O)OCO3)C(=S)Nc1ccccc1 | 87.4% (inactive) | 74.2% | 80.4% | 135% (inactive) | 104% | 131% | 139% (inactive) | 133% (inactive) | 126% (inactive) | 103% | 120% |
| O=C(OCC(=O)N1CCN(C(=O)c2ccco2)CC1)c1cc(-c2cccc(Br)c2)nc2ccccc12 | 80.3% (inactive) | 75.5% | 76.9% | 139% (inactive) | 117% | 144% | 125% (inactive) | 127% (inactive) | 128% (inactive) | 114% | 125% |
| O=C(NCC(=O)N1CCCC1)c1cccs1 | 99.8% (inactive) | 99.6% | 100% | 99.2% (inactive) | 97.6% | 98.3% | 100% (inactive) | 97.2% (inactive) | 104% (inactive) | 105% | 104% |
| Cc1ccccc1CN1CCSc2sccc2C1=O | 95.9% (inactive) | 94.2% | 97.3% | 106% (inactive) | 105% | 113% | 95.7% (inactive) | 97.2% (inactive) | 97.8% (inactive) | 94.8% | 98.7% |
| NC(=O)COc1ccc(C(=O)/C=C2/C(=O)Nc3ccccc32)cc1 | 94% (inactive) | 93.4% | 81% | 95.4% (inactive) | 91.2% | 96.1% | 94.1% (inactive) | 107% (inactive) | 101% (inactive) | 103% | 101% |
| c1ccc(-c2cccc(-c3ccccn3)n2)nc1 | 92.9% (inactive) | 82.8% | 96.9% | 258% (active) | 210% | 268% | 106% (inactive) | 89% (inactive) | 97.8% (inactive) | 87.2% | 100% |
| Cc1cccc(Sc2ccc([N+](=O)[O-])cc2[N+](=O)[O-])n1 | 102% (inactive) | 100% | 102% | 97.4% (inactive) | 100% | 98.3% | 104% (inactive) | 101% (inactive) | 100% (inactive) | 101% | 99.8% |
| O=C(OCc1cc(Cl)ccc1OC(F)F)c1ccc([N+](=O)[O-])o1 | 97% (inactive) | 99.8% | 94% | 114% (inactive) | 110% | 120% | 100% (inactive) | 95.7% (inactive) | 95.2% (inactive) | 98.1% | 92.3% |
| Cc1cc(C)c(S(C)(=O)=O)c(S(=O)(=O)c2ccc(Cl)cc2)n1 | 100% (inactive) | 100% | 100% | 99.2% (inactive) | 97.6% | 99.3% | 98.3% (inactive) | 100% (inactive) | 103% (inactive) | 103% | 101% |
| CC(C)(C)NC(=O)CN(C(=O)CCC(=O)Nc1nccs1)c1ccc(F)cc1 | 101% (inactive) | 100% | 101% | 98.2% (inactive) | 95.9% | 98.4% | 105% (inactive) | 101% (inactive) | 102% (inactive) | 99.2% | 101% |
| CCCCc1nnc(NC(=O)c2nc3nccc(C)n3n2)s1 | 98.7% (inactive) | 98.3% | 99.8% | 96.5% (inactive) | 95% | 96.5% | 106% (inactive) | 104% (inactive) | 109% (inactive) | 109% | 110% |
| COc1ccccc1N1CCN(C(=O)c2ccccc2Oc2ccccc2)CC1 | 96.7% (inactive) | 97% | 95.2% | 91.8% (inactive) | 92.9% | 87.3% | 101% (inactive) | 98.6% (inactive) | 98.6% (inactive) | 97.6% | 93.8% |
| O=C(NNC(=S)NC(=O)c1ccco1)c1ccc(F)cc1 | 106% (inactive) | 106% | 105% | 115% (inactive) | 115% | 114% | 115% (inactive) | 104% (inactive) | 107% (inactive) | 116% | 102% |
| O=C(COC(=O)c1n[nH]c2ccccc12)c1cc(F)ccc1F | 99.5% (inactive) | 99% | 101% | 97.4% (inactive) | 98.7% | 98.3% | 97.8% (inactive) | 97.6% (inactive) | 97.8% (inactive) | 96.5% | 99.8% |

| SMILES | GFP response vs DMSO [1] | GFP response vs DMSO [1, 6] | GFP response vs DMSO [1, 7] | GFP response relative to DMSO [2] | GFP response relative to DMSO [2, 8] | GFP response relative to DMSO [2, 9] | GFP response vs DMSO [3] | GFP response, % of DMSO [4] | GFP response, % of DMSO [5] | GFP response, % of DMSO [5, 6] | GFP response, % of DMSO [5, 7] |
| --- | --- | --- | --- | --- | --- | --- | --- | --- | --- | --- | --- |
| CC(C)(C)n1nc(-c2ccc(Cl)cc2)c2c(N)ncnc21 | 44.2% (active) | 39.7% | 45.6% | 191% (active) | 172% | 195% | 118% (inactive) | 106% (inactive) | 44.4% (inactive) | 46.1% | 42.4% |
| Cc1cccc(N2C(=O)c3cccc4c(N(C)CCO)ccc(c34)C2=O)c1 | 98.8% (inactive) | 96.9% | 99% | 110% (inactive) | 106% | 109% | 103% (inactive) | 101% (inactive) | 105% (inactive) | 105% | 104% |
| COc1ccc(/C=C2\Sc3ccc(C(=O)N4CCc5ccccc5C4)cc3N(C)C2=O)cc1 | 98.4% (inactive) | 97.4% | 99.5% | 99.2% (inactive) | 99.2% | 98.3% | 102% (inactive) | 102% (inactive) | 99.7% (inactive) | 99.1% | 98.5% |
| CCOc1ccc(C(C)=O)cc1N1C(=O)C2C3C=CC(O3)C2C1=O (stereo unspecified) | 100% (inactive) | 105% | 95.6% | 136% (inactive) | 132% | 136% | 103% (inactive) | 97.9% (inactive) | 110% (inactive) | 110% | 104% |
| CC(C)COC(=O)NCC12C=CC(O1)C1C(=O)N(c3ccc(Cl)cc3)C(=O)C12 (stereo unspecified) | 99.6% (inactive) | 99.5% | 98.4% | 98.9% (inactive) | 101% | 99.5% | 106% (inactive) | 107% (inactive) | 101% (inactive) | 101% | 102% |
| CCOC(=O)c1sc(Nc2nc3c(OC)cccc3s2)nc1C | 103% (inactive) | 77.4% | 69% | 97% (inactive) | 94.2% | 92% | 112% (inactive) | 106% (inactive) | 100% (inactive) | 90.2% | 90.7% |
| Cc1cc(S(=O)(=O)ON2C(=O)c3ccccc3C2=O)ccc1F | 78.2% (inactive) | 84.3% | 66.6% | 153% (active) | 153% | 160% | 108% (inactive) | 105% (inactive) | 120% (inactive) | 84.1% | 98.7% |
| O=C1/C(=C\c2ccccn2)SC(=S)N1Nc1ncc(C(F)(F)F)cc1Cl | 99.1% (inactive) | 98.3% | 99% | 98.8% (inactive) | 92.2% | 99.5% | 102% (inactive) | 94.9% (inactive) | 95% (inactive) | 94.6% | 93.3% |
| O=[N+]([O-])c1cc(Cl)ccc1Sc1ccccn1 | 104% (inactive) | 102% | 103% | 98.2% (inactive) | 95.9% | 98.4% | 112% (inactive) | 99% (inactive) | 95.9% (inactive) | 95.6% | 93.2% |
| COC(=O)c1ccc(C(=O)NC(=S)Nc2ccc3nc(SC)sc3c2)cc1 | 97.8% (inactive) | 97.6% | 98.3% | 90% (inactive) | 90.4% | 91% | 101% (inactive) | 102% (inactive) | 103% (inactive) | 93.7% | 105% |
| C(=N\Nc1nc(-c2cccnc2)nc2ccccc12)/c1ccccc1 | 101% (inactive) | 101% | 102% | 99.2% (inactive) | 99.2% | 98.3% | 102% (inactive) | 95.6% (inactive) | 104% (inactive) | 105% | 103% |
| Nc1ccc(C(=O)N/N=C/c2ccccc2)cc1 | 105% (inactive) | 102% | 106% | 102% (inactive) | 99.1% | 102% | 101% (inactive) | 108% (inactive) | 100% (inactive) | 101% | 99.3% |
| Cc1ccccc1C(=O)Nc1cccc(C#N)c1 | 95.6% (inactive) | 96.7% | 94.2% | 97.7% (inactive) | 99% | 97.4% | 108% (inactive) | 99.8% (inactive) | 97.2% (inactive) | 99.3% | 97.1% |
| Cc1ccc(C(c2cc(Cl)c3cccnc3c2O)N2CCN(C)CC2)cc1 (stereo unspecified) | 81.4% (inactive) | 94.4% | 67.7% | 184% (active) | 141% | 208% | 116% (inactive) | 95.9% (inactive) | 119% (inactive) | 97.4% | 113% |
| O=C(CNC(=O)c1ccncc1)N/N=C/c1cccc([N+](=O)[O-])c1 | 99.2% (inactive) | 98.6% | 99.4% | 97.9% (inactive) | 97.6% | 98.3% | 105% (inactive) | 94.7% (inactive) | 99.7% (inactive) | 101% | 99.7% |

From PubChem BioAssay
